This is an account of results in ChEMBL document CHEMBL4715752, “Synthesis and anti-leishmanial evaluation of 1-phenyl-2,3,4,9-tetrahydro-1H-β-carboline derivatives against Leishmania infantum” (Eur J Med Chem, 2016).

Data set [1] can be described thus: Selectivity index, ratio of CC50 for mouse splenocytes to IC50 for Leishmania infantum BCN150 amastigotes expressing IFP1.4 infected in BALB/c mouse splenocytes. In kind it is toxicity, cell-based. To be noted: read-out: Ratio CC50/IC50.
Data set [2] deals with Leishmania infantum. Description: Antileishmanial activity against Leishmania infantum BCN150 promastigotes expressing IFP1.4 assessed as inhibition of parasite growth by measuring the infrared fluorescence incubated for 48 hrs. In kind it is functional, organism-based. To be noted: BCN150, 48 h. The procedure, abridged: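 Transgenic infrared-fluorescent L. infantum BCN150 promastigotes in 96-well plates. 200 µL culture per well at 1 × 10^6 with graded compound concentrations (1, 10, 100). Incubated 48 h at 26 °C, then promastigote growth assessed.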

Data set [3] can be described thus: Cytotoxicity against mouse splenocytes by alamar blue assay. In kind it is cell-based, Splenocyte.
The subject of data set [4] is Leishmania infantum. The experiment in a line: Antileishmanial activity against Leishmania infantum BCN150 amastigotes expressing IFP1.4 infected in BALB/c mouse splenocytes incubated for 72 hrs by infrared fluorescence imaging analysis. Type of data set: functional, organism-based. As to conditions: BCN150, Splenocyte. In short, it runs like this: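 Spleens from female BALB/c mice infected intraperitoneally. Splenocytes washed 3x in PBS and seeded in 384-well plates in RPMI, 20% FCS, 1 mM pyruvate, vitamins, 10 mM HEPES, penicillin/streptomycin. Wells set by fixed IR fluorescence per well, not by cell count. Compounds at various concentrations for 72 h. Fluorescence read at 700 nm on an infrared imager.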

Data set [5] in a line: Selectivity index, ratio of CC50 for mouse splenocytes to IC50 for Leishmania infantum BCN150 promastigotes expressing IFP1.4. In kind it is toxicity. As to conditions: read-out: Ratio CC50/IC50.
Data set [6] relates to Leishmania infantum. Description: Antileishmanial activity against late log phase promastigote stage of Leishmania infantum MHOM/FR/78/LEM75 assessed as inhibition of parasite growth incubated for 48 hrs by hemocytometer counting method. In kind it is functional, organism-based. As to conditions: MHOM/FR/78/LEM75, 48 h.

≈ marks a conversion by molar mass, not a printed value. Bounds are passed on as bounds.

In general, IC50 refers to the concentration that gives 50% inhibition. The term CC50 denotes the concentration at which the toxic effect on the cells reaches its halfway point. A low value points to harm at low concentration. Regarding `O=C(CN1CCc2c([nH]c3ccccc23)C1c1ccccc1)Nc1cccc([N+](=O)[O-])c1` (configuration not stated), the selectivity ratio in data set [1] is greater than 230. Besides, the values for the IC50 in the data set with Leishmania infantum [2] and in the data set with Leishmania infantum [4] were greater than 100 µM and 0.87 µM, respectively. The same compound had a CC50 in data set [3] greater than 200 µM.

Turning to `Cc1cccc(NC(=O)CN2CCc3c([nH]c4ccccc34)C2c2ccccc2)c1` (configuration not stated), the selectivity ratio is greater than 26.2 in data set [5] and greater than 135 in data set [1]. In addition, the values for the IC50 in the data set on Leishmania infantum [2] and in the data set with Leishmania infantum [4] were 7.63 µM and 1.48 µM, respectively. Also, the CC50 in data set [3] was greater than 200 µM.

With `COc1cccc(NC(=O)CN2CCc3c([nH]c4ccccc34)C2c2ccccc2)c1` (configuration not stated), the selectivity ratio is greater than 13.7 in data set [5] and greater than 163 in data set [1]. In addition, the IC50 with Leishmania infantum [2] came to 14.6 µM; in the data set with Leishmania infantum [4], 1.23 µM. In addition, the CC50 in data set [3] was greater than 200 µM.

As for `Cc1ccccc1NC(=O)CN1CCc2c([nH]c3ccccc23)C1c1ccccc1` (configuration not stated), the selectivity ratio in data set [5] is greater than 19.2; in data set [1] it was greater than 298. The figures for the IC50 in the data set on Leishmania infantum [2] and with Leishmania infantum [4] were 10.4 µM and 0.67 µM, respectively. Also, the cytotoxic concentration (CC50) in data set [3] was greater than 200 µM.

Consider `O=C(CN1CCc2c([nH]c3ccccc23)C1c1ccccc1)Nc1ccc([N+](=O)[O-])cc1` (configuration not stated), for which the selectivity ratio in data set [5] is greater than 24.7; in data set [1], greater than 37.8. The IC50 in the data set on Leishmania infantum [2] is 8.1 µM; in the data set with Leishmania infantum [4] it was 5.29 µM. This compound had a CC50 in data set [3] greater than 200 µM.

`Cc1ccc(NC(=O)CN2CCc3c([nH]c4ccccc34)C2c2ccccc2)c(C)c1` (configuration not stated): the selectivity ratio was greater than 11.8 in data set [5] and greater than 75.8 in data set [1]. The values for the IC50 in the data set on Leishmania infantum [2] and in the data set on Leishmania infantum [4] were 16.9 µM and 2.64 µM, respectively. Also, the half-maximal cytotoxic concentration (CC50) in data set [3] is greater than 200 µM.

Regarding `O=C(CN1CCc2c([nH]c3ccccc23)C1c1ccccc1)Nc1ccc(F)cc1` (configuration not stated), the selectivity ratio was greater than 13.2 in data set [5] and greater than 48.1 in data set [1]. In addition, the IC50 in the data set on Leishmania infantum [2] amounted to 15.1 µM; in the data set with Leishmania infantum [4], 4.16 µM. Besides, the CC50 in data set [3] is greater than 200 µM.

As for `COc1ccc(NC(=O)CN2CCc3c([nH]c4ccccc34)C2c2ccccc2)cc1` (configuration not stated), the selectivity ratio in data set [1] is greater than 30.9. Besides, the IC50 is greater than 100 µM in the data set with Leishmania infantum [2] and 6.46 µM in the data set with Leishmania infantum [4]. In data set [3], this compound gave a CC50 greater than 200 µM.

For the compound `O=C(CN1CCc2c([nH]c3ccccc23)C1c1ccccc1)Nc1cccc2ccccc12` (configuration not stated), the selectivity ratio in data set [1] was greater than 88.9. Moreover, the IC50 is greater than 100 µM with Leishmania infantum [2] and 2.25 µM in the data set with Leishmania infantum [4]. In addition, the CC50 in data set [3] was greater than 200 µM.

Take `COc1ccccc1NC(=O)CN1CCc2c([nH]c3ccccc23)C1c1ccccc1` (configuration not stated): the selectivity ratio in data set [5] was greater than 100; in data set [1], greater than 37.4. For the same compound, the IC50 was 1.99 µM in the data set on Leishmania infantum [2] and 5.35 µM in the data set on Leishmania infantum [4]. For the same compound, the CC50 in data set [3] is greater than 200 µM.

Regarding `O=C(CN1CCc2c([nH]c3ccccc23)C1c1ccccc1)Nc1ccccc1` (configuration not stated), the selectivity ratio is greater than 16.2 in data set [5] and greater than 119 in data set [1]. In addition, the IC50 in the data set with Leishmania infantum [2] is 12.4 µM; with Leishmania infantum [4], 1.68 µM. Besides, the CC50 in data set [3] was greater than 200 µM.

Take `O=C(CN1CCc2c([nH]c3ccccc23)C1c1ccccc1)Nc1ccc(Cl)cc1` (configuration not stated): the results for the selectivity ratio in data set [5] and in data set [1] were 9.64 and 38.9, respectively. Also, the IC50 with Leishmania infantum [2] was determined as 15.1 µM; in the data set with Leishmania infantum [4], 3.75 µM. Also, in data set [3], the midpoint of cytotoxicity, the CC50, lay at 146 µM.

As to `O=C(CN1CCc2c([nH]c3ccccc23)C1c1ccccc1)Nc1cccc(C(F)(F)F)c1` (configuration not stated), the results for the selectivity ratio in data set [5] and in data set [1] were greater than 4.43 and greater than 99, respectively. Moreover, the values for the IC50 with Leishmania infantum [2] and in the data set with Leishmania infantum [4] were 45.2 µM and 2.02 µM, respectively. In data set [3], this compound yielded a CC50 greater than 200 µM.

For the compound `C/C=C1\CCN2CCc3c([nH]c4ccccc34)[C@H]2[C@@H]1[C@@H](C(=O)OC)[C@H]1NCCc2c1[nH]c1ccccc21`, the IC50 in the data set on Leishmania infantum [6] came to 1.56 µg/mL (≈ 3.15 µM).

As for `O=C(CN1CCc2c([nH]c3ccccc23)C1c1ccccc1)Nc1cccc(Cl)c1` (configuration not stated), the selectivity ratio in data set [5] was greater than 29.9; in data set [1], greater than 132. The IC50 with Leishmania infantum [2] amounted to 6.68 µM; in the data set with Leishmania infantum [4] it was 1.51 µM. Further, the CC50 in data set [3] is greater than 200 µM.

With `O=C(CN1CCc2c([nH]c3ccccc23)C1c1ccccc1)Nc1ccccc1Cl` (configuration not stated), the selectivity ratio in data set [5] is greater than 9.67; in data set [1], greater than 190. Further, the figures for the IC50 in the data set with Leishmania infantum [2] and in the data set with Leishmania infantum [4] were 20.7 µM and 1.05 µM, respectively. In addition, the CC50 in data set [3] was greater than 200 µM.

For `Cc1ccc(NC(=O)CN2CCc3c([nH]c4ccccc34)C2c2ccccc2)cc1` (configuration not stated), the selectivity ratio in data set [5] is greater than 10.4; in data set [1] it was greater than 31.7. Besides, the IC50 in the data set on Leishmania infantum [2] is 19.2 µM; in the data set with Leishmania infantum [4], 6.31 µM. The compound also yielded a CC50 in data set [3] greater than 200 µM.

Regarding `C[C@@H]1[C@H](O)[C@@H](C)/C=C/C=C/C=C/C=C/C=C/C=C/C=C/[C@H](O[C@@H]2O[C@H](C)[C@@H](O)[C@H](N)[C@@H]2O)C[C@@H]2O[C@](O)(C[C@@H](O)C[C@@H](O)[C@H](O)CC[C@@H](O)C[C@@H](O)CC(=O)O[C@H]1C)C[C@H](O)[C@H]2C(=O)O` [AMPHOTERICIN B], the selectivity ratio in data set [5] is greater than 260; in data set [1], greater than 62.5. This compound also registered a CC50 in data set [3] greater than 20 µM. Also, in the data set on Leishmania infantum [4], the IC50 was determined as 0.32 µM.
